Experimental data taken from ChEMBL document CHEMBL2331279, “Rational design and synthesis of 4-substituted 2-pyridin-2-ylamides with inhibitory effects on SH2 domain-containing inositol 5'-phosphatase 2 (SHIP2)” (Eur J Med Chem, 2013).
The source made the active and inactive calls. The rule behind the calls is not given here.

Target: T1, Phosphatidylinositol 3,4,5-trisphosphate 5-phosphatase 2 (Mus musculus) (UniProt Q6P549)
T1 sequence (whole entry): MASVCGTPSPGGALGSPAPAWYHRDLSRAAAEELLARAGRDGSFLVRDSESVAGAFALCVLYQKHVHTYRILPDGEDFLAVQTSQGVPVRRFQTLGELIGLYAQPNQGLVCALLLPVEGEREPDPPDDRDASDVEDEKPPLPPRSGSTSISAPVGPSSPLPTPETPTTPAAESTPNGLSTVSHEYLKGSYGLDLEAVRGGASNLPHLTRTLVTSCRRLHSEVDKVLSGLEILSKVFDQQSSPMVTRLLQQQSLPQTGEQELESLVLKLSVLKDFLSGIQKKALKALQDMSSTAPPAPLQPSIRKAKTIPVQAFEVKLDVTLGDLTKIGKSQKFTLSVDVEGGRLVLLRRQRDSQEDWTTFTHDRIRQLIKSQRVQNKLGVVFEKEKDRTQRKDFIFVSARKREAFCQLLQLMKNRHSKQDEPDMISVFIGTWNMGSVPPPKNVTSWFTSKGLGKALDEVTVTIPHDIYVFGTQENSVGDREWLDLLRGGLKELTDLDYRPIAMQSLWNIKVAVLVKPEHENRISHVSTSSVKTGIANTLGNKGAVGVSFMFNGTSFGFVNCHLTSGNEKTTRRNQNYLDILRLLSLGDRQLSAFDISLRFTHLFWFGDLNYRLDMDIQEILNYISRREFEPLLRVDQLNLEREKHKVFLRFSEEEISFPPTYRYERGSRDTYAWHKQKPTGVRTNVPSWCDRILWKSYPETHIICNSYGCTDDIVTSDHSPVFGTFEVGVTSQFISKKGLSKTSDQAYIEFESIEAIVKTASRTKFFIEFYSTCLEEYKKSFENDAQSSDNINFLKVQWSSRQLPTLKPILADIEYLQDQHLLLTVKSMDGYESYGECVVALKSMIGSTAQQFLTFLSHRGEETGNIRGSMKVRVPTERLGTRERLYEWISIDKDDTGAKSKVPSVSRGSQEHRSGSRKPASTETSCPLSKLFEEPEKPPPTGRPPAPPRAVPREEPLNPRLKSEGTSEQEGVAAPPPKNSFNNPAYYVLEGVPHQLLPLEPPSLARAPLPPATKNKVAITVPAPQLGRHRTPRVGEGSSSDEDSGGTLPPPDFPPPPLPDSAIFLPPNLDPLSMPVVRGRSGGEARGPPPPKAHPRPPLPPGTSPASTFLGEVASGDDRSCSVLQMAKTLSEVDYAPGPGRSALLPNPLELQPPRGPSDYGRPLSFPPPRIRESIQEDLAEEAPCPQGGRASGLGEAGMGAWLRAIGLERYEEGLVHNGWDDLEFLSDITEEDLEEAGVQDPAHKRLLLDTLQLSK
Experiment: Inhibition of SHIP2 in mouse 3T3L1 cells assessed as reduction of TNF-alpha induced decrease in insulin-stimulated Akt phosphorylation at Thr308 at 10 uM treated for 15 mins after TNF alpha challenge for 16 hrs and prior to insulin stimulation measured after 2 hrs by Western blot analysis
Type: cell-based
Conditions: 3T3-L1
Summary of the method: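 3T3-L1 fibroblasts differentiated into adipocytes, then serum-starved 16 h with TNFα 20 ng/mL. Treated with compound 10 µM or 0.1% DMSO for 15 min, then stimulated with 17 nM insulin at 37 °C for 2 h. Cells lysed on ice at pH 7.5 and Thr308 phospho-Akt measured by western blot. Results given as fold change versus TNFα+insulin control. Mean ± SE.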

inhibition: Active
SMILES: O=C(Cc1c(F)cccc1F)Nc1cc(OCc2ccc(Cl)cc2)ccn1
